# pEC50: −log10 of the molar value.
# Tested on: Human immunodeficiency virus 1
# Assay: Antiviral activity against HIV1 3B infected in human PBMC assessed as protection against virus-induced cytopathogenicity after 3 days
# Assay type: functional, organism-based
# Settings: Human immunodeficiency virus 1, 3B, 72 h
row,SMILES,pEC50
1,CC(C)c1c(CC2CCCCC2)nc(SCC(=O)c2ccccc2)[nH]c1=O,7.51

# Tested on: not listed separately
# Assay: Selectivity index, ratio of CC50 for human […] cells to EC50 for HIV1 3B infected in human C8166 cells
# Assay type: toxicity, cell-based
# Settings: read-out: Ratio CC50/IC50
# Outline: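 SI was calculated as CC50/EC50. CC50 came from the 72 h MTT assay on uninfected C8166 cells. EC50 came from the 3-day syncytium-count assay in C8166 cells infected with HIV-1 IIIB at MOI 0.02. Both values are means of three experiments.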
row,SMILES,selectivity ratio
1,CC(C)c1c(CC2CCCCC2)nc(SCC(=O)c2ccccc2O)[nH]c1=O,117000
2,COc1ccc(C(=O)CSc2nc(CC3CCCCC3)c(C(C)C)c(=O)[nH]2)cc1,1.39e+06
3,CC(C)c1c(CC2CCCCC2)nc(SCC(=O)c2ccccc2)[nH]c1=O,3.62e+06
4,CC(C)CSc1nc(CC2CCCCC2)c(C(C)C)c(=O)[nH]1,1710
5,CC(C)c1c(CC2CCCCC2)nc(SCc2ccccc2)[nH]c1=O,2.54e+06
6,CCc1c(CC2CCCCC2)nc(SCC(=O)c2ccc(OC)cc2)[nH]c1=O,516000
7,CCc1c(CC2CCCCC2)nc(SCC(=O)c2ccccc2)[nH]c1=O,6.32e+06
8,CCc1c(CC2CCCCC2)nc(SCc2ccccc2)[nH]c1=O,776
9,CCc1c(CC2CCCCC2)nc(SCC(C)C)[nH]c1=O,691
10,COc1ccc(C(=O)CSc2nc(CC3CCCCC3)c(C)c(=O)[nH]2)cc1,396
11,Cc1c(CC2CCCCC2)nc(SCC(=O)c2ccccc2)[nH]c1=O,2150
12,Cc1c(CC2CCCCC2)nc(SCc2ccccc2)[nH]c1=O,48
13,Cc1c(CC2CCCCC2)nc(SCC(C)C)[nH]c1=O,34
14,CCc1c(Cc2ccccc2)nc(SCC(=O)c2ccccc2)[nH]c1=O,> 6850
15,CCc1c(Cc2ccccc2)nc(SCC(=O)c2ccc(OC)cc2)[nH]c1=O,> 10500
16,CC(C)c1c(Cc2ccccc2)nc(SCC(=O)c2ccccc2)[nH]c1=O,> 37700
17,COc1ccc(C(=O)CSc2nc(Cc3ccccc3)c(C(C)C)c(=O)[nH]2)cc1,> 3390
18,Cc1ccnc2c1NC(=O)c1cccnc1N2C1CC1 [NEVIRAPINE],> 15200
19,Cc1cn([C@H]2C[C@H](N=[N+]=[N-])[C@@H](CO)O2)c(=O)[nH]c1=O [ZIDOVUDINE],444000

# Tested on: Human immunodeficiency virus 1
# Assay: Antiviral activity against HIV1 3B infected in human A17 cells assessed as protection against virus-induced cytopathogenicity after 3 days
# Assay type: functional, organism-based
# Settings: Human immunodeficiency virus 1, 3B, A17, 72 h
row,SMILES,pEC50
1,CC(C)c1c(CC2CCCCC2)nc(SCC(=O)c2ccccc2)[nH]c1=O,7.34
